In article PMC5792653 (Nature chemical biology, 2017):
Where “and” joins values, the source holds several entries; their conditions need not be identical. Equal values may be shown once.

Experiments:
AMSH = biological target: T1, AMSH (Homo sapiens, UniProt O95630); assay: In vitro AMSH activity assay; format: biochemical
T1 sequence (O95630 1-424): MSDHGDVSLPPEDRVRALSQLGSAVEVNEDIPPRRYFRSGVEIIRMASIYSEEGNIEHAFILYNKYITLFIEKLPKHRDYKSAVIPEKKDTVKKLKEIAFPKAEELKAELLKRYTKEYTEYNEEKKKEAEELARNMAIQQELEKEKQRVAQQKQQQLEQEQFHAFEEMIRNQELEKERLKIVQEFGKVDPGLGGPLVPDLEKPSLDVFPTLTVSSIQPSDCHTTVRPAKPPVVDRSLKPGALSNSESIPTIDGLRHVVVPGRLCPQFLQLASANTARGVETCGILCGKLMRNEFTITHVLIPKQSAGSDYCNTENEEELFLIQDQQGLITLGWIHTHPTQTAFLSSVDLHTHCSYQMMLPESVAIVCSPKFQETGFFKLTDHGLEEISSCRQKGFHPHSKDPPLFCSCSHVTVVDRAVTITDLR

HeLa cells = assay: HeLa cell adhesion measurement; format: cell-based
In short: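 HeLa cells (DMEM, 10% FCS, penicillin/streptomycin) densely seeded at 200.000 per well. After 24 h, test compound or MG132 (DMSO) added at the indicated final concentrations from a dilution series to keep added volume constant. After 2 h, supernatant removed and detached cells counted in a Neubauer chamber. Alternatively, adhesion judged by microscopic morphology at 20×.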

USP25 = biological target: T2, USP25 (Homo sapiens, UniProt Q9UHP3); assay: In vitro DUB activity assay, USP25; format: biochemical; details: 50 μM THL
T2 sequence (Q9UHP3 1-1055): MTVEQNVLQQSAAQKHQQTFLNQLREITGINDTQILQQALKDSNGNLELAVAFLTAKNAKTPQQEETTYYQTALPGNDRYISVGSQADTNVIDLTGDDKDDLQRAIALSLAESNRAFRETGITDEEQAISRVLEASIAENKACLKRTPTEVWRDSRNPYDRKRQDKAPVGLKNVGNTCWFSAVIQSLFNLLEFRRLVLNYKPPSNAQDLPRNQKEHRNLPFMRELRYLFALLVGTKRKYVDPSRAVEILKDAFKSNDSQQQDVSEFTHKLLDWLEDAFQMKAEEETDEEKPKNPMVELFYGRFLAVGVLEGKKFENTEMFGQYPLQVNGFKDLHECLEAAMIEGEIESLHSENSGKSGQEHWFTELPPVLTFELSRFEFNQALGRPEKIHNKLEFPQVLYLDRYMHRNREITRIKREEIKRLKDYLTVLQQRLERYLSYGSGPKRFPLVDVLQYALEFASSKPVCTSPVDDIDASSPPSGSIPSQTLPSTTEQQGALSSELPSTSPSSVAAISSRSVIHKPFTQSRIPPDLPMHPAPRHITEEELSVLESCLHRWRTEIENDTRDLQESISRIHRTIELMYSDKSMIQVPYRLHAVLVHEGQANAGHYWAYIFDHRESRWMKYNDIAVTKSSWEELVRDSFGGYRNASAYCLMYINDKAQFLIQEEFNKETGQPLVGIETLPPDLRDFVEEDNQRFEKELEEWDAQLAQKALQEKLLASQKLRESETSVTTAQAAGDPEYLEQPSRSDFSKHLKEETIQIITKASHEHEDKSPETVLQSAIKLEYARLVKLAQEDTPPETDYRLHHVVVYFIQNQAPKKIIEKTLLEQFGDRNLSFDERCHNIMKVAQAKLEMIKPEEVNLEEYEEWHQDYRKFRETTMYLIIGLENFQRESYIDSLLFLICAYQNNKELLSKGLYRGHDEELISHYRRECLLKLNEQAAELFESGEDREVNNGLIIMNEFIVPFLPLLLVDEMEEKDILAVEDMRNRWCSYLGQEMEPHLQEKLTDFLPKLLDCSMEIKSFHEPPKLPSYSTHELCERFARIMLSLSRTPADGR
In short: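 Human USP25 or USP5 expressed in E. coli and purified. Enzyme (4 nM) preincubated 30 min at 30°C in Hepes pH 7.3 buffer (KOAc, Mg(OAc)2, EGTA, 1 mM DTT, Tween 20, ovalbumin, protease inhibitors) with DMSO, 50 μM test compound or 50 μM PR619. Reaction started with 1 μM K48-linked tetra-ubiquitin, stopped after 10 or 30 min with SDS sample buffer plus DTT, and analysed by anti-Ub Western blot.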

RNA polymerase III = RNA polymerase III (Saccharomyces cerevisiae, UniProt P04051+P22276); assay: In vitro run-off transcription using tailed templates, Pol III; format: biochemical, S.cerevisiae; details: affinity purified polymerase
N.crassa = assay: Protein degradation; format: cell-based, Neurospora crassa
In short: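 N. crassa grown in liquid medium (2% glucose, 2% arginine, 1× Vogel's) and treated with 10 μg/ml cycloheximide, 50 μM test compound (DMSO), or both. Whole-cell lysates taken at time points; 400 μg protein per lane blotted with VVD, FRQ and β-tubulin antibodies, with ECL detection on film. Three independent cultures.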

RNA polymerase II = RNA polymerase II (Saccharomyces cerevisiae, UniProt P04050+P08518); assay: In vitro run-off transcription using tailed templates, Pol II; format: biochemical, S.cerevisiae; details: affinity purified polymerase
RNA polymerase I = RNA polymerase I (Saccharomyces cerevisiae, UniProt P10964+P22138); assay: In vitro run-off transcription using tailed templates, Pol I; format: biochemical, S.cerevisiae; details: affinity purified polymerase
Rpn11 = Rpn11 (Homo sapiens, UniProt O00487); assay: In vitro Rpn11 activity assay; format: biochemical

CC(=O)Nc1c2sscc-2n(C)c1=O [THL, thiolutin]
overall concentration of intracellular Zn^2+ (HEK293T cells): did not reduce
AMSH IC50 relative to that measured for Rpn11 (AMSH; AMSH IC50 higher than Rpn11 IC50): ~8 fold
IC50 (AMSH; IC50, inhibition of AMSH, absence of Zn(cyclen)^2+): 4 µM and 3.96 µM
inhibition of AMSH in presence of Zn(cyclen)^2+ (AMSH; presence of Zn(cyclen)^2+): inhibition was reversible by Zn(cyclen)^2+
adhesion / detachment of HeLa cells (HeLa cells): efficiently inhibited adhesion
inhibition of cystein isopeptidase UPS25 (USP25): did not inhibit
inhibition of yeast RNA polymerase III, run-off transcription (RNA polymerase III): None of the three yeast polymerases were inhibited
degradation of FRQ (N.crassa): blocked but resumed after a wash-out
degradation of VVD (N.crassa; 50 μM THL alone or with CHX): completely blocked degradation
inhibition of yeast RNA polymerase II, run-off transcription (RNA polymerase II): None of the three yeast polymerases were inhibited
inhibition of yeast RNA polymerase I, run-off transcription (RNA polymerase I): None of the three yeast polymerases were inhibited
inhibition of Rpn11 in presence of excess Zn(cyclen)^2+ (Rpn11; 1 mM DTT and 0,1 mM Zn(cyclen)^2+): abrogated inhibition of Rpn11
inhibition of deubiquitylation of substrates by 19S, oxidized versus reduced THL (Rpn11; purified 26S, absence and presence of 1 mM DTT): only reduced THL inhibited
